Source: PubChem
Sampled rows, rich in hits. Any-hit rate of the full collection: about 1.5%.
APJ antagonist: APJ receptor antagonism | P35414 | CHO-K1 APJ beta-arrestin complementation, luminescence | inhibition, % at 20 µM | 330,000 tested, 0.32% active;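 active = inhibition above about 40% at 20 µM, limit read from the data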;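 also: cells challenged with 10 nM apelin-13 agonist together with compound; plate controls were apelin-13 plus DMSO wells for no effect and DMSO wells lacking apelin-13 for full effect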
CCR6 antagonist: CCR6 (human) receptor antagonism; P51684; 340,000 tested, 0.49% active; AID 493098; CHO-K1 CCR6 PathHunter beta-arrestin, luminescence, CCL20-stimulated; inhibition, % at 20 µM;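 active = compounds whose inhibition of the agonist-driven luminescence signal at 20 µM reaches about 50%, limit read from the data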;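 also: cells stimulated with CCL20 at 14 nM final; plate controls were DMSO with CCL20 for no effect and DMSO without agonist for full effect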
Target sequence (P51684 whole entry, looked up): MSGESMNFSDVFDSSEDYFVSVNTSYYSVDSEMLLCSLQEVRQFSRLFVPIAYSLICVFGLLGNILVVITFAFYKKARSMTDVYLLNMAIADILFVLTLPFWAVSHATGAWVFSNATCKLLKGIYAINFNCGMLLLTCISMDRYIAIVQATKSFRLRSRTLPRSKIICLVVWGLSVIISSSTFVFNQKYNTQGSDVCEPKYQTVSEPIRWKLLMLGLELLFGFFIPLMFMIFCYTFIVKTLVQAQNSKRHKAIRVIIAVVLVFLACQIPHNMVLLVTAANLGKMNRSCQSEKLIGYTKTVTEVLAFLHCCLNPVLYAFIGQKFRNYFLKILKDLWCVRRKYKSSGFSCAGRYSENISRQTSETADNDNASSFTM
APJ agonist: activates the human apelin receptor APJ; activation, % at 20 µM; CHO-K1 APJ PathHunter beta-arrestin, luminescence; 0% DMSO wells, 100% apelin; 330,000 tested, 0.11% active;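 active = activation more than six SD over the plate average, tested at 20 µM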;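 also: 0% = DMSO alone and 100% = apelin-13 at 10 nM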
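Test system: CHO-K1 APJ beta-arrestin complementation cell line | Compound: Single test compound dose, 20 µM final, 1% DMSO | Incubation: Compound 90 min 25 °C, reagent 1 h | Measured by: beta-gal luminescence | Read-out basis: APJ–arrestin association signal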
CXCR6 block: blocks human CXCR6 beta-arrestin recruitment. O00574. CHO-K1 PathHunter CXCR6 beta-arrestin, luminescence. inhibition, % at 20 µM. 360,000 tested, 0.36% active. AID 602244; in the data active = inhibition above about 34%, passing the limit was not always enough;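 also: antagonist mode with CXCL16 agonist at 10 nM final; 0% = 10 nM CXCL16 with DMSO and 100% = unstimulated wells without agonist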
EBI2 block: EBI2 (human) antagonism; P32249; EBI2 beta-arrestin recruitment, luminescence, 7a,25-OHC stimulated; inhibition, % at 5 µM; 360,000 tested, 0.81% active; AID 651636; in the data active = inhibition above about 38%;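 also: enzyme fragment complementation signal reports receptor beta-arrestin coupling in cells; 0% = agonist plus DMSO wells and 100% = wells without agonist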
EBI2 conf: confirmation of human EBI2 receptor antagonists; 2,400 tested, 29% active; shares compounds with EBI2 block; EBI2 beta-arrestin luminescence, 7a,25-OHC antagonism; inhibition, % at 5 µM;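 active = inhibition of at least 50%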
EBI2 ag: counter-screen for EBI2 antagonists: EBI2 agonist activity; shares compounds with EBI2 block; EBI2-expressing cells, agonist mode, luminescence, 60 min; 0% vehicle, 100% 7α,25-dihydroxycholesterol control; activation, % at 5 µM; 2,400 tested, under 10 active;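 active = activation of at least 50%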
bGal counter: inhibits E. coli beta-galactosidase, counter-screen for EBI2 antagonists | shares compounds with EBI2 block | purified beta-galactosidase, luminescent Galacton Star, 15 min | inhibition, % at 5 µM | 2,400 tested, 1% active | AID 652176;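 active = replicate-average signal at least 3 plate SD below neutral wells, shown as high inhibition, flagging enzyme-inhibiting false positives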;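 also: 0% = DMSO wells with enzyme and 100% = wells lacking enzyme; higher means stronger loss of beta-gal luminescence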
Starred values were filed as active, the others as inactive; nt = no result given.

SMILES	APJ antagonist	CCR6 antagonist	APJ agonist	CXCR6 block	EBI2 block	EBI2 conf	EBI2 ag	bGal counter
COc1ccccc1N1CCN(S(=O)(=O)c2ccc3nc(-c4ccccc4)[nH]c3c2)CC1	-21	11	2	-1	53*	32	1	5
CS(=O)(=O)N1CCN(C(=O)c2ccc(-c3ccccc3)cc2)CC1	10	7	-4	-7	70*	30	2	6
CCc1nc2c(OCC(=O)c3ccc(Cl)cc3Cl)cccn2c1N(C)C(=O)c1cccs1	nt	nt	nt	6	11	nt	nt	nt
COc1ccc(-c2ccc(C(=O)Nc3cccc(C(F)(F)F)c3)c3occc23)c(C)c1	nt	nt	nt	4	43*	9	-2	-12
O=C(COc1ccc(Cl)cc1Br)N1CCN(S(=O)(=O)c2ccccc2)CC1	2	18	-1	-6	29	nt	nt	nt
c1ccc(Nc2ccccn2)cc1	-8	-1	-1	-4	-9	nt	nt	nt
COc1ccc(CNC(=O)C2CCN(S(=O)(=O)c3cccc(C(F)(F)F)c3)CC2)cc1	5	10	1	-6	54*	38	0	-16
COC(=O)c1ccc(OC)c(CSc2nnc(COc3ccc(OC)cc3)o2)c1	3	21	-1	4	49*	45	0	-1
CC(C)(C)OC(=O)N1CCC[C@@H]1C(=O)NCc1ccccc1Cl	nt	nt	nt	-6	-6	nt	nt	nt
Cc1ccc(CNC(=O)c2cc3c(s2)CN(Cc2ccccc2)C3)cc1	6	10	-5	2	66*	35	1	6
FC(F)(F)c1cccc(CON=C2CCN(c3ncc(C(F)(F)F)cc3Cl)CC2)c1	-12	29	-4	-2	14	nt	nt	nt
COc1ccc(C2CCCN2C(=O)Nc2ccc(Cl)cc2)cc1OC (stereo unspecified)	0	11	-2	-6	59*	49	1	6
O=C(/C=C/c1cccc([N+](=O)[O-])c1)c1ccco1	20	20	0	0	-10	nt	nt	nt
COc1ccc2c(CN(Cc3ccccc3)Cc3ccccc3)cc(=O)oc2c1	nt	nt	nt	6	52*	21	-1	-13
C/C(=N\NC(=S)NCCc1ccccc1)c1ccc(O)cc1O	-5	9	7	0	6	nt	nt	nt
Brc1ccc(Nc2nc(-c3cccnc3)cs2)cc1	2	1	-3	5	28	nt	nt	nt
Nc1ccc(Nc2nc(-c3cc4ccccc4oc3=O)cs2)cc1	-42	11	-2	-6	12	nt	nt	nt
Cn1nnc2c(sc3nc(N4CCOCC4)c4c(c32)CCCC4)c1=O	13	3	-4	9	49*	38	-1	-19
Cc1ccccc1OCCC(=O)N1CCN(S(=O)(=O)c2ccc(Br)cc2)CC1	-4	10	-1	6	44*	32	-1	-15
CC1CCC(NC(=O)C2CCC(CNS(=O)(=O)c3ccc4c(c3)C(C)(C)C(=O)N4C)CC2)CC1 (stereo unspecified)	nt	nt	nt	4	4	nt	nt	nt
CCOC(=O)Nc1ccc(C(=O)/C=C/c2ccccc2)cc1	5	21	-4	-3	63*	32	1	9
COc1ccccc1N=Cc1nc(-c2ccccc2)oc1OC(C)=O	0	5	-3	4	-1	nt	nt	nt
COc1cc(O)oc1C=Nc1ccc(C(F)(F)F)cc1	5	13	-3	-2	-2	nt	nt	nt
CN1CCN(C(=O)/C=C/c2cccc(Cl)c2)CC1	4	19	26	-2	46*	10	-1	-5
O=C(c1ccc(Cl)cc1)N1CCC(O)(CSc2ccc(Cl)cc2)CC1	0	7	-6	-8	69*	57*	0	-3
SMILES	APJ antagonist	CCR6 antagonist	APJ agonist	CXCR6 block	EBI2 block	EBI2 conf	EBI2 ag	bGal counter
Cc1ccc(CONC(=O)c2ccc(OC(F)F)cc2)cc1	18	6	0	-4	78*	71*	0	8
Cc1ccc(NC(=O)C2CCCN(C(=O)Nc3ccc(F)cc3)C2)cc1 (stereo unspecified)	12	25	0	-10	0	nt	nt	nt
BrC(=C\c1ccccc1)/C=N/N1CCN(c2ccccn2)CC1	-6	-6	-2	-5	2	nt	nt	nt
O=C(COc1ccc(Cl)cc1)N1CCN(C(=O)c2cccs2)CC1	-7	9	-1	10	80*	49	0	7
CC(C)(C)NC(=O)C1CCN(C(=O)c2ccc(-c3ccccc3)cc2)CC1	4	11	-3	-7	48*	47	0	-16
CCN1/C(=C2\C(=O)N(C)C(=S)N2C)C=Cc2ccccc21	20	12	-5	4	-4	nt	nt	nt
COc1ccc(/C=N/NC(N)=S)cc1OC(=O)c1cccc2ccccc12	1	9	11	9	56*	5	2	3
CC(C)N(C)c1ncnc2c1ncn2[C@H]1CN(Cc2ccc(F)cc2)C[C@@H](CO)O1	nt	nt	nt	3	68*	63*	1	5
COc1ccc(NC(=O)c2ccc(COCC(F)(F)C(F)F)cc2)cc1	-10	16	-2	-6	44*	21	0	-17
COc1ccc(OCCN2CCC(C(=O)NC(c3ccccn3)c3ccccc3OC)CC2)cc1 (stereo unspecified)	nt	nt	nt	-1	4	nt	nt	nt
COc1nc2ccccc2nc1CCC(=O)O	2	7	-1	-10	-1	nt	nt	nt
O=C(c1cc(-c2cccc(O)c2)on1)N1CCN(C(c2ccccc2)c2ccccc2)CC1	0	8	-1	-1	90*	73*	0	4
CC(=O)Nc1cccc(-c2cc(NC=O)c3ncc(-c4cccc(C(C)=O)c4)n3c2)c1	nt	nt	nt	1	54*	14	-1	-12
COc1ccccc1CNC(=O)C(=O)NCC1CCCN1S(=O)(=O)c1cc(C)ccc1C (stereo unspecified)	nt	nt	nt	6	5	nt	nt	nt
CC(C)OCCCNC(=O)c1c(N)n(/N=C/c2ccccn2)c2nc3ccccc3nc12	0	-27	-5	-1	48*	21	0	-9
